Measurements as given in ChEMBL document CHEMBL4689842, “EUbOPEN Chemogenomics Library wave 1” (2021).

System: Fibroblast
Assay: Multiplex assay against human fibroblast
Assay type: toxicity, cell-based
Procedure, shortened: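 Values for tubulin, mitochondrial-mass and membrane-permeability phenotypes are per cents of cells with healthy nuclei. These cells were identified by CellPathfinder machine-learning gating of live cells that had been stained at seeding with Hoechst33342, BioTracker Green Microtubule Cytoskeleton Dye, MitoTracker Red and Annexin V Alexa Fluor 680 and imaged on a CQ1 microscope at 37°C and 5% CO2 after compound addition. The gating first set Hoechst high-intensity objects apart from normal cells, then split normal cells into healthy, pyknosed or fragmented nuclei, and pyknosed cells into mitotic or apoptotic.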

[1] = 12 h, 1 µM, compound concentration 1 uM, replicate 1
[2] = 12 h, 1 µM, compound concentration 1 uM, replicate 2
[3] = 12 h, 10 µM, compound concentration 10 uM, replicate 1
[4] = 12 h, 10 µM, compound concentration 10 uM, replicate 2
[5] = 24 h, 1 µM, compound concentration 1 uM, replicate 1
[6] = 24 h, 1 µM, compound concentration 1 uM, replicate 2
[7] = 24 h, 10 µM, compound concentration 10 uM, replicate 1
[8] = 24 h, 10 µM, compound concentration 10 uM, replicate 2
[9] = 48 h, 1 µM, compound concentration 1 uM, replicate 1
[10] = 48 h, 1 µM, compound concentration 1 uM, replicate 2
[11] = 48 h, 10 µM, compound concentration 10 uM, replicate 1
[12] = 48 h, 10 µM, compound concentration 10 uM, replicate 2

Cc1cccc(CN2CCN(C(c3ccccc3)c3ccc(Cl)cc3)CC2)c1.Cl.Cl (configuration not stated)
Population Apoptotic (%) [1]: 64%
Population Fragmented Nuclei (%) [1]: 22%
Population Healthy Nuclei (%) [1]: 48%
Population Hoechst High Intensity Objects (%) [1]: 22%
Population Membrane Permeable-Phenotype (%) [1]: 34%
Population Mitochondria Different-Phenotype (%) [1]: 8%
Population Mitotic Cells (%) [1]: 35%
Population Normal (%) [1]: 77%
Population Pyknosed Nuclei (%) [1]: 29%
Population Tubulin-Different-Phenotype (%) [1]: 44%
Total Cell Count [1]: 134
Population Apoptotic (%) [2]: 0%
Population Fragmented Nuclei (%) [2]: 16%
Population Healthy Nuclei (%) [2]: 79%
Population Hoechst High Intensity Objects (%) [2]: 8%
Population Membrane Permeable-Phenotype (%) [2]: 4%
Population Mitochondria Different-Phenotype (%) [2]: 26%
Population Mitotic Cells (%) [2]: 100%
Population Normal (%) [2]: 91%
Population Pyknosed Nuclei (%) [2]: 3%
Population Tubulin-Different-Phenotype (%) [2]: 23%
Total Cell Count [2]: 48
Population Apoptotic (%) [3]: 61%
Population Fragmented Nuclei (%) [3]: 26%
Population Healthy Nuclei (%) [3]: 38%
Population Hoechst High Intensity Objects (%) [3]: 11%
Population Membrane Permeable-Phenotype (%) [3]: 15%
Population Mitochondria Different-Phenotype (%) [3]: 45%
Population Mitotic Cells (%) [3]: 38%
Population Normal (%) [3]: 88%
Population Pyknosed Nuclei (%) [3]: 34%
Population Tubulin-Different-Phenotype (%) [3]: 90%
Total Cell Count [3]: 127
Population Apoptotic (%) [4]: 50%
Population Fragmented Nuclei (%) [4]: 14%
Population Healthy Nuclei (%) [4]: 72%
Population Hoechst High Intensity Objects (%) [4]: 6%
Population Membrane Permeable-Phenotype (%) [4]: 6%
Population Mitochondria Different-Phenotype (%) [4]: 61%
Population Mitotic Cells (%) [4]: 50%
Population Normal (%) [4]: 93%
Population Pyknosed Nuclei (%) [4]: 13%
Population Tubulin-Different-Phenotype (%) [4]: 47%
Total Cell Count [4]: 58
Population Apoptotic (%) [5]: 75%
Population Fragmented Nuclei (%) [5]: 21%
Population Healthy Nuclei (%) [5]: 56%
Population Hoechst High Intensity Objects (%) [5]: 26%
Population Membrane Permeable-Phenotype (%) [5]: 34%
Population Mitochondria Different-Phenotype (%) [5]: 5%
Population Mitotic Cells (%) [5]: 25%
Population Normal (%) [5]: 73%
Population Pyknosed Nuclei (%) [5]: 21%
Population Tubulin-Different-Phenotype (%) [5]: 40%
Total Cell Count [5]: 125
Population Apoptotic (%) [6]: 80%
Population Fragmented Nuclei (%) [6]: 18%
Population Healthy Nuclei (%) [6]: 73%
Population Hoechst High Intensity Objects (%) [6]: 10%
Population Membrane Permeable-Phenotype (%) [6]: 11%
Population Mitochondria Different-Phenotype (%) [6]: 13%
Population Mitotic Cells (%) [6]: 20%
Population Normal (%) [6]: 89%
Population Pyknosed Nuclei (%) [6]: 8%
Population Tubulin-Different-Phenotype (%) [6]: 22%
Total Cell Count [6]: 47
Population Apoptotic (%) [7]: 66%
Population Fragmented Nuclei (%) [7]: 29%
Population Healthy Nuclei (%) [7]: 44%
Population Hoechst High Intensity Objects (%) [7]: 14%
Population Membrane Permeable-Phenotype (%) [7]: 16%
Population Mitochondria Different-Phenotype (%) [7]: 40%
Population Mitotic Cells (%) [7]: 33%
Population Normal (%) [7]: 85%
Population Pyknosed Nuclei (%) [7]: 26%
Population Tubulin-Different-Phenotype (%) [7]: 86%
Total Cell Count [7]: 132
Population Apoptotic (%) [8]: 11%
Population Fragmented Nuclei (%) [8]: 10%
Population Healthy Nuclei (%) [8]: 77%
Population Hoechst High Intensity Objects (%) [8]: 5%
Population Membrane Permeable-Phenotype (%) [8]: 5%
Population Mitochondria Different-Phenotype (%) [8]: 63%
Population Mitotic Cells (%) [8]: 88%
Population Normal (%) [8]: 94%
Population Pyknosed Nuclei (%) [8]: 12%
Population Tubulin-Different-Phenotype (%) [8]: 45%
Total Cell Count [8]: 67
Population Apoptotic (%) [9]: 66%
Population Fragmented Nuclei (%) [9]: 30%
Population Healthy Nuclei (%) [9]: 58%
Population Hoechst High Intensity Objects (%) [9]: 18%
Population Membrane Permeable-Phenotype (%) [9]: 20%
Population Mitochondria Different-Phenotype (%) [9]: 3%
Population Mitotic Cells (%) [9]: 33%
Population Normal (%) [9]: 81%
Population Pyknosed Nuclei (%) [9]: 10%
Population Tubulin-Different-Phenotype (%) [9]: 30%
Total Cell Count [9]: 136
Population Apoptotic (%) [10]: 87%
Population Fragmented Nuclei (%) [10]: 24%
Population Healthy Nuclei (%) [10]: 68%
Population Hoechst High Intensity Objects (%) [10]: 9%
Population Membrane Permeable-Phenotype (%) [10]: 6%
Population Mitochondria Different-Phenotype (%) [10]: 7%
Population Mitotic Cells (%) [10]: 12%
Population Normal (%) [10]: 90%
Population Pyknosed Nuclei (%) [10]: 7%
Population Tubulin-Different-Phenotype (%) [10]: 44%
Total Cell Count [10]: 124
Population Apoptotic (%) [11]: 57%
Population Fragmented Nuclei (%) [11]: 39%
Population Healthy Nuclei (%) [11]: 54%
Population Hoechst High Intensity Objects (%) [11]: 12%
Population Membrane Permeable-Phenotype (%) [11]: 16%
Population Mitochondria Different-Phenotype (%) [11]: 25%
Population Mitotic Cells (%) [11]: 42%
Population Normal (%) [11]: 87%
Population Pyknosed Nuclei (%) [11]: 6%
Population Tubulin-Different-Phenotype (%) [11]: 79%
Total Cell Count [11]: 124
Population Apoptotic (%) [12]: 50%
Population Fragmented Nuclei (%) [12]: 42%
Population Healthy Nuclei (%) [12]: 52%
Population Membrane Permeable-Phenotype (%) [12]: 9%
Population Mitochondria Different-Phenotype (%) [12]: 34%
Population Mitotic Cells (%) [12]: 50%
Population Pyknosed Nuclei (%) [12]: 5%
Population Tubulin-Different-Phenotype (%) [12]: 88%
Total Cell Count [12]: 133

O=c1[nH]c2ccccc2n1C1CCN(Cc2ccc(-c3[nH]c4cc5ncnc5cc4nc3-c3ccccc3)cc2)CC1
Population Apoptotic (%) [1]: 66%
Population Fragmented Nuclei (%) [1]: 45%
Population Healthy Nuclei (%) [1]: 43%
Population Hoechst High Intensity Objects (%) [1]: 17%
Population Membrane Permeable-Phenotype (%) [1]: 6%
Population Mitochondria Different-Phenotype (%) [1]: 3%
Population Mitotic Cells (%) [1]: 33%
Population Normal (%) [1]: 82%
Population Pyknosed Nuclei (%) [1]: 11%
Population Tubulin-Different-Phenotype (%) [1]: 18%
Total Cell Count [1]: 251
Population Apoptotic (%) [2]: 83%
Population Fragmented Nuclei (%) [2]: 72%
Population Healthy Nuclei (%) [2]: 19%
Population Hoechst High Intensity Objects (%) [2]: 31%
Population Membrane Permeable-Phenotype (%) [2]: 15%
Population Mitochondria Different-Phenotype (%) [2]: 0%
Population Mitotic Cells (%) [2]: 16%
Population Normal (%) [2]: 68%
Population Pyknosed Nuclei (%) [2]: 8%
Population Tubulin-Different-Phenotype (%) [2]: 23%
Total Cell Count [2]: 99
Population Apoptotic (%) [3]: 67%
Population Fragmented Nuclei (%) [3]: 50%
Population Healthy Nuclei (%) [3]: 37%
Population Hoechst High Intensity Objects (%) [3]: 55%
Population Membrane Permeable-Phenotype (%) [3]: 33%
Population Mitochondria Different-Phenotype (%) [3]: 4%
Population Mitotic Cells (%) [3]: 32%
Population Normal (%) [3]: 44%
Population Tubulin-Different-Phenotype (%) [3]: 87%
Total Cell Count [3]: 524
Population Apoptotic (%) [4]: 70%
Population Fragmented Nuclei (%) [4]: 46%
Population Healthy Nuclei (%) [4]: 40%
Population Hoechst High Intensity Objects (%) [4]: 48%
Population Membrane Permeable-Phenotype (%) [4]: 27%
Population Mitochondria Different-Phenotype (%) [4]: 12%
Population Mitotic Cells (%) [4]: 30%
Population Normal (%) [4]: 51%
Population Pyknosed Nuclei (%) [4]: 12%
Population Tubulin-Different-Phenotype (%) [4]: 72%
Total Cell Count [4]: 158
Population Apoptotic (%) [5]: 45%
Population Fragmented Nuclei (%) [5]: 43%
Population Healthy Nuclei (%) [5]: 40%
Population Hoechst High Intensity Objects (%) [5]: 20%
Population Membrane Permeable-Phenotype (%) [5]: 8%
Population Mitochondria Different-Phenotype (%) [5]: 5%
Population Mitotic Cells (%) [5]: 54%
Population Normal (%) [5]: 79%
Population Pyknosed Nuclei (%) [5]: 15%
Population Tubulin-Different-Phenotype (%) [5]: 16%
Total Cell Count [5]: 268
Population Apoptotic (%) [6]: 62%
Population Fragmented Nuclei (%) [6]: 70%
Population Healthy Nuclei (%) [6]: 17%
Population Hoechst High Intensity Objects (%) [6]: 31%
Population Membrane Permeable-Phenotype (%) [6]: 0%
Population Mitochondria Different-Phenotype (%) [6]: 27%
Population Mitotic Cells (%) [6]: 37%
Population Normal (%) [6]: 68%
Population Pyknosed Nuclei (%) [6]: 12%
Population Tubulin-Different-Phenotype (%) [6]: 36%
Total Cell Count [6]: 94
Population Apoptotic (%) [7]: 70%
Population Fragmented Nuclei (%) [7]: 44%
Population Healthy Nuclei (%) [7]: 45%
Population Hoechst High Intensity Objects (%) [7]: 62%
Population Membrane Permeable-Phenotype (%) [7]: 20%
Population Mitochondria Different-Phenotype (%) [7]: 14%
Population Mitotic Cells (%) [7]: 29%
Population Normal (%) [7]: 37%
Population Pyknosed Nuclei (%) [7]: 10%
Population Tubulin-Different-Phenotype (%) [7]: 65%
Total Cell Count [7]: 437
Population Apoptotic (%) [8]: 56%
Population Fragmented Nuclei (%) [8]: 40%
Population Healthy Nuclei (%) [8]: 36%
Population Hoechst High Intensity Objects (%) [8]: 51%
Population Membrane Permeable-Phenotype (%) [8]: 24%
Population Mitochondria Different-Phenotype (%) [8]: 28%
Population Mitotic Cells (%) [8]: 43%
Population Normal (%) [8]: 48%
Population Pyknosed Nuclei (%) [8]: 23%
Population Tubulin-Different-Phenotype (%) [8]: 40%
Total Cell Count [8]: 143
